Bioassay records as filed in PubChem BioAssay.
Shown are actives, neighbours in structure and some others; about 2.1% of the full set was active somewhere.
IMP-1 inh-1 = blocks Pseudomonas aeruginosa IMP-1 metallo-beta-lactamase. purified IMP-1, nitrocefin hydrolysis, epi-absorbance fluorescence. inhibition, % at 5.6 µM. 0.45% of 290,000 active;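 active means inhibition above the mean plus 3 SD of all compounds in the same screening run, cut at about 4.5% in these data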
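Test system: recombinant IMP-1 enzyme, purified / Medium: HEPES buffer pH 7.1 with ZnSO4 and Brij 35 / Doses: single dose, 5.6 µM / Times: 25 °C, 15 min preincubation, 25 min reaction / Detection: Epi-absorbance via hydrolysed-nitrocefin quenching of white-plate fluorescence, 480/530 nm, EDTA stop / Evaluation: percent inhibition from optical density relative to buffer-blank wells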
PKA-R1A act = activators of PKA-R1A complex | 0.083% of 340,000 active | activation, % at 11.4 µM | P00514+P68181 | PKA-R1A dissociation, Cy5-IP20 fluorescence polarization; scaled: DMSO 0%, 113 µM cGMP 100% | AID 504707;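 active means percent activation above the mean of all tested compounds plus 3 SD, cut at about 19% in these data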;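 further: higher means more PKAc released from R1A so a rise in polarization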
MsrA inhibitor = bovine MsrA inhibition. purified bovine MsrA, absorbance read-out. inhibition, % at 15.5 µM. 0.75% of 360,000 active; in the data active means inhibition above about 4.5%
MsrA act = activates bovine MsrA enzyme; purified bovine MsrA, absorbance read-out; activation, % at 10.6 µM; 0.3% of 360,000 active; in the data active means activation above about 7.5%
VIM-2 inhibitor = blocks Pseudomonas aeruginosa VIM-2 metallo-beta-lactamase; 0.89% of 290,000 active; purified VIM-2, nitrocefin hydrolysis, epi-absorbance fluorescence; inhibition, % at 5.6 µM; AID 1527;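 active means inhibition above the mean of all tested compounds plus 3 SD, cutoff set per screening run, cut at about 7.5% in these data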;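 further: red hydrolysis product quenches plate fluorescence so inhibitors raise well fluorescence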
PKA-R2B activ = activators of human PKA-R2B complex | P22694+P31323 | 0.079% of 340,000 active | AID 504700 | PKA-R2B holoenzyme dissociation, Cy5-IP20 fluorescence polarization; R2B truncated from residue 108, S112A mutant; 0% DMSO only, 100% 113 µM cGMP | activation, % at 11.4 µM;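 active means activation above a cutoff set at the mean over all compounds plus 3 SD, cut at about 18% in these data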;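 further: higher means more holoenzyme dissociation and a rise in polarization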
Target sequence (P31323 whole entry, looked up, other chains not shown, the tested form may be a part): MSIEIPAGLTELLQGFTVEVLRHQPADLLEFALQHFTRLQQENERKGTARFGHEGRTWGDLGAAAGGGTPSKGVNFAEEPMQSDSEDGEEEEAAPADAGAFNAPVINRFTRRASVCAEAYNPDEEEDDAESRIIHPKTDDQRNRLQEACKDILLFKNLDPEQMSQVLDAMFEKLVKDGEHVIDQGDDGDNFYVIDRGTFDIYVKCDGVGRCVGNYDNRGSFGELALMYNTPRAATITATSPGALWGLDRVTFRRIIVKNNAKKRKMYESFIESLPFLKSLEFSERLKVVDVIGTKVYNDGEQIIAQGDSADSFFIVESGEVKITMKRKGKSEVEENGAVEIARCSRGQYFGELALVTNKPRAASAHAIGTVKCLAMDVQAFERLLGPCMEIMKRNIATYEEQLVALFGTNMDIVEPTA
IMP-1 inh-2 = IMP-1 inhibition, counter-screen for VIM-2 inhibitors; shares compounds with VIM-2 inhibitor; purified IMP-1, nitrocefin hydrolysis, epi-absorbance fluorescence; inhibition, % at 5.6 µM; 1,300 tested, under 10 active; call rule not given here
VIM-2 FRET inh = VIM-2 FRET inhibition, artifact counter-screen; AID 1857; purified VIM-2, CCF2 FRET substrate hydrolysis; 23% of 1,300 active; shares compounds with VIM-2 inhibitor; inhibition, % at 5.6 µM;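 active means inhibition above the mean of all tested compounds plus 3 SD, cut at about 19% in these data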
TEM-1 counter = selectivity counter-screen for VIM-2 inhibitors: E. coli TEM-1 inhibitors. shares compounds with VIM-2 inhibitor. Purified TEM-1, nitrocefin hydrolysis, epi-absorbance fluorescence. inhibition, % at 5.6 µM. 3% of 1,300 active. AID 1866;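 active means inhibition above that campaign's mean inhibition plus 3 SD, cut at about 0.46% in these data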
VIM-2 confirm 2 = confirmation of P. aeruginosa VIM-2 metallo-beta-lactamase inhibitors. shares compounds with VIM-2 inhibitor. purified VIM-2, nitrocefin hydrolysis, epi-absorbance. inhibition, % at 5.6 µM. 96% of 1,300 active. AID 2187;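 active means inhibition of the VIM-2 beta-lactamase enzyme above about 11% from the earlier first-round screen, limit read from the data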
Numbers stand for hits.

`COc1ccc(C(C)(C)C)cc1N1C(=O)[C@@H]2CSCCS(=O)(=O)N2C1=O` gave MsrA inhibitor inactive.
For C=CCNc1cccc2c1S(=O)(=O)N[C@@H](C)CO2 the results were MsrA inhibitor inactive.
Screening O=S(=O)(CS(=O)(=O)c1ccc(Br)cc1)c1ccc(Br)cc1 returned MsrA inhibitor inactive.
`Cc1ccc(CNc2c(C=O)c(=O)[nH]c3ccccc23)cc1` gave IMP-1 inh-1 inactive, PKA-R1A act inactive, MsrA inhibitor inactive, MsrA act inactive, VIM-2 inhibitor 14, PKA-R2B activ inactive, IMP-1 inh-2 inactive, VIM-2 FRET inh 31, TEM-1 counter inactive and VIM-2 confirm 2 21.
For NC(N)=Nc1nc(-c2ccccc2)c2ccccc2n1 the results were IMP-1 inh-1 inactive, PKA-R1A act inactive, MsrA inhibitor inactive, MsrA act inactive, VIM-2 inhibitor 13.5, PKA-R2B activ inactive, IMP-1 inh-2 inactive, VIM-2 FRET inh inactive, TEM-1 counter inactive and VIM-2 confirm 2 27.4.
`Cc1ccc(S(=O)(=O)N2CCN(CC(=O)Nc3ccc(N4CCOCC4)cc3)CC2)cc1C` gave IMP-1 inh-1 inactive, PKA-R1A act inactive, MsrA inhibitor inactive, MsrA act inactive, VIM-2 inhibitor inactive and PKA-R2B activ inactive.
CN(CC(=O)Nc1c(Cl)cccc1Cl)C(=O)c1sccc1-c1ccccc1 was read as PKA-R1A act inactive, MsrA inhibitor inactive, MsrA act inactive and PKA-R2B activ inactive.
`COc1cc(/C=N/N(CCO)C2=NS(=O)(=O)c3ccccc32)cc(OC)c1OC` gave IMP-1 inh-1 inactive, PKA-R1A act inactive, MsrA inhibitor inactive, MsrA act inactive, VIM-2 inhibitor 12.2, PKA-R2B activ inactive, IMP-1 inh-2 inactive, VIM-2 FRET inh inactive, TEM-1 counter inactive and VIM-2 confirm 2 21.4.
CN1CCN(C(=O)CSc2cc(=O)n(C)c3ccccc23)CC1 was read as IMP-1 inh-1 inactive, PKA-R1A act inactive, MsrA inhibitor inactive, MsrA act inactive, VIM-2 inhibitor 31, PKA-R2B activ inactive, IMP-1 inh-2 inactive, VIM-2 FRET inh inactive, TEM-1 counter inactive and VIM-2 confirm 2 49.
`CCOC(=O)N1CCC(Nc2ccc3nnc(-c4ccccc4)n3n2)CC1` gave IMP-1 inh-1 inactive, PKA-R1A act inactive, MsrA inhibitor inactive, MsrA act inactive, VIM-2 inhibitor 15, PKA-R2B activ inactive, IMP-1 inh-2 inactive, VIM-2 FRET inh inactive, TEM-1 counter inactive and VIM-2 confirm 2 24.
CO[C@@H]1[C@H](O)CC[C@]2(O)CN(c3ccc(F)cc3)[C@](C)([C@H](O)CC=C(C)C)[C@@H]12 was read as MsrA inhibitor inactive.
CC(C)(C)C(=O)Nc1nnc(SCC(=O)NCc2cccs2)s1 was read as IMP-1 inh-1 inactive, PKA-R1A act inactive, MsrA inhibitor inactive, MsrA act inactive, VIM-2 inhibitor 56.3, PKA-R2B activ inactive, IMP-1 inh-2 inactive, VIM-2 FRET inh 78.6, TEM-1 counter inactive and VIM-2 confirm 2 61.3.
Screening CCn1c(C)nc2cc(C(=O)N/N=C/c3ccccc3)ccc21 returned IMP-1 inh-1 inactive, PKA-R1A act inactive, MsrA inhibitor inactive, MsrA act inactive, VIM-2 inhibitor inactive and PKA-R2B activ inactive.
